In general, IC50 refers to the point on the concentration scale where inhibition reaches its midpoint. The term Papp B→A denotes the apparent permeability from the basolateral to the apical side of a cell layer. A word on the efflux ratio: it is a quotient of directional permeabilities that is used to spot active efflux. One may read the half-life as how long it takes for the measured level to halve. A low value points to rapid decline.

The values below come from ChEMBL document CHEMBL4706499, “PTG-0861: A novel HDAC6-selective inhibitor as a therapeutic strategy in acute myeloid leukaemia” (Eur J Med Chem, 2020).

One data set relates to RPMI-8226. Nature of the data set: Cytotoxicity against human RPMI-8226 cells measured after 72 hrs by spectrophotometer method. The format is functional, cell-based. The following applies: RPMI-8226, 72 h.
The nature of data set [1]: Apparent permeability across basolateral to apical side in human Caco2 cells measured after 2 hrs by LC-MS/MS method. It counts as ADME, cell-based. As to conditions: Caco-2. In outline:
(§1)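 Bidirectional Caco-2 permeability was measured as Papp in the apical-to-basolateral and basolateral-to-apical directions. The efflux ratio was calculated from the two directional Papp values.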
In general terms: Passage across Caco-2 layers is used to estimate intestinal permeability.

For data set [2], the system named is MV4-11. Nature of the data set: Induction of apoptosis in human MV4-11 cells assessed as late apoptotic cells at 0.25 microM measured after 18 hrs by Annexin V/Propidium iodide stain based Flow cytometry assay (reference value: 4.91%). It counts as functional. Background: In flow cytometry, cells or beads pass a laser one at a time.
The nature of data set [3]: Glutathione reactivity at pH 7.4 assessed as compound remaining measured after 120 mins by LC-MS/MS method. It counts as physicochemical. The following applies: glutathione solution, read-out: Stabilty.
For the next data set, the system named is Fibroblast. Nature of the data set: Cytotoxicity against pooled human fibroblasts measured after 72 hrs by spectrophotometer method. It counts as cell-based.
A short description of data set [4]: Efflux ratio of apparent permeability in human Caco2 cells measured after 2 hrs by LC-MS/MS method. It counts as ADME, cell-based. The following applies: Caco-2. In outline: as §1
For a further data set, the target named is T1, Histone deacetylase 11 (Homo sapiens, UniProt Q96DB2).
T1 sequence (Q96DB2 whole entry): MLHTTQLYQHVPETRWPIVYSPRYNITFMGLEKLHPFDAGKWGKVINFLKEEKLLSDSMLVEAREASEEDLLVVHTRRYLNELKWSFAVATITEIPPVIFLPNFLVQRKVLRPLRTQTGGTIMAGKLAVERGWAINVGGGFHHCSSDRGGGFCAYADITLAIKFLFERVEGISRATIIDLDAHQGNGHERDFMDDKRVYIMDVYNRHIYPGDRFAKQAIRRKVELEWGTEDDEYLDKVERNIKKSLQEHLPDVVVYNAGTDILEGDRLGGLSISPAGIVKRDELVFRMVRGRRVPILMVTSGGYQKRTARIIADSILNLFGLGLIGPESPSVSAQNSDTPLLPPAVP
Nature of the data set: Inhibition of recombinant full length human HDAC11 expressed in SF9 baculovirus using FAM- labelled acetylated peptide as substrate measured by Electrophoretic mobility shift assay. In general terms: In EMSA bound probe runs differently from free probe, usually more slowly.

For data set [5], the system named is MV4-11. Nature of the data set: Induction of apoptosis in human MV4-11 cells assessed as early apoptotic cells at 1 microM measured after 18 hrs by Annexin V/Propidium iodide stain based Flow cytometry assay (reference value: 1.7%). It counts as functional.
The target of data set [6] is T2, Protein deacetylase HDAC6 (Homo sapiens, UniProt Q9UBN7).
T2 sequence (Q9UBN7 whole entry): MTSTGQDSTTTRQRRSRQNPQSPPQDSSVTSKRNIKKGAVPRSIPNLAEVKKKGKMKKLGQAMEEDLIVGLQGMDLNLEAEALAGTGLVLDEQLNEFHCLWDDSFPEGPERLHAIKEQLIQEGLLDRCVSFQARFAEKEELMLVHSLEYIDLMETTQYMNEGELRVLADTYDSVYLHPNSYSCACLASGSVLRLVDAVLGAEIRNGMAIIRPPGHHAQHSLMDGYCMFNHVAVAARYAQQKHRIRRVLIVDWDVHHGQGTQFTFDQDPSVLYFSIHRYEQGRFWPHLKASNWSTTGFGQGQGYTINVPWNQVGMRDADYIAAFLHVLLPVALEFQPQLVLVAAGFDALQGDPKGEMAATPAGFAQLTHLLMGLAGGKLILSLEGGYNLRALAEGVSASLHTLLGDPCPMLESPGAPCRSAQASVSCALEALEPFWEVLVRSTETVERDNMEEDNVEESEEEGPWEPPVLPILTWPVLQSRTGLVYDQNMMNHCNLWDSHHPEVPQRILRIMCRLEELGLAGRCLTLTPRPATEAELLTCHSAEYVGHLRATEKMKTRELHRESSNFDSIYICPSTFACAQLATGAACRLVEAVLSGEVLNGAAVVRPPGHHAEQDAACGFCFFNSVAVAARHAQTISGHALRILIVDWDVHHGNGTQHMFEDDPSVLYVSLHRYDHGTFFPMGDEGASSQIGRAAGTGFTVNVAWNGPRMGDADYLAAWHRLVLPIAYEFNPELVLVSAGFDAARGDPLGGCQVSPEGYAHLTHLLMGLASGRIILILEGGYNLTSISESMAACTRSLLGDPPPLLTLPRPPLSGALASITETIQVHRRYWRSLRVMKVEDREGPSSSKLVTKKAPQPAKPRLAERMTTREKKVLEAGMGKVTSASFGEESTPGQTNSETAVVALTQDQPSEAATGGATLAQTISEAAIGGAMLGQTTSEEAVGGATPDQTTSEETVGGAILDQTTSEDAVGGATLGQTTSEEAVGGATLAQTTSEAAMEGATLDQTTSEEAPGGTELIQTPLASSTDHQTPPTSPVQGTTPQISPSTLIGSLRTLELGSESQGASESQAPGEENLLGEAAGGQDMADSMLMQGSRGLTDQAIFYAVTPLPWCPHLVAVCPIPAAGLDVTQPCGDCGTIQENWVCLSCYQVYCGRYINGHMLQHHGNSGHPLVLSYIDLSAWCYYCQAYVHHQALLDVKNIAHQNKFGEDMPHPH
As to the kind of experiment: Inhibition of HDAC6 in human HeLa cells assessed by deacetylation measured after 15 mins by ELISA. It counts as cell-based. In outline: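 ELISA activity assay using HeLa-derived active HDAC6 coated on plates. A range of inhibitor concentrations was incubated with the enzyme, and deacetylation activity was monitored over time, with a 0.25 h read. The IC50 was taken from the inhibition profile.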

For data set [7], the system named is MV4-11. As to the kind of experiment: Cytotoxicity against human MV4-11 cells measured after 72 hrs by spectrophotometer method. As to conditions: MV4-11, 72 h. It counts as functional, cell-based.
Data set [8] deals with MV4-11. Nature of the data set: Induction of apoptosis in human MV4-11 cells assessed as early apoptotic cells at 0.25 microM measured after 18 hrs by Annexin V/Propidium iodide stain based Flow cytometry assay (reference value: 1.7%). It counts as functional.
Data set [9] is described as follows: Half life in mouse hepatocytes measured after 120 mins by LC/MS/MS method. The format is ADME, cell-based, Hepatocyte.
Data set [10] concerns MV4-11. As to the kind of experiment: Induction of apoptosis in human MV4-11 cells assessed as late apoptotic cells at 1 microM measured after 18 hrs by Annexin V/Propidium iodide stain based Flow cytometry assay (reference value: 4.91%). The format is functional.
Data set [11] is described as follows: Glutathione reactivity at pH 7.4 assessed as compound remaining measured after 60 mins by LC-MS/MS method. The format is physicochemical. The following applies: glutathione solution, read-out: Stabilty.

In the case of `O=C(NO)c1ccc(CNC(=O)c2c(F)c(F)c(F)c(F)c2F)cc1`, the IC50 in the data set with RPMI-8226 is 4940 nM; with Fibroblast it was 14600 nM; on Histone deacetylase 11 it was more than 1000 nM; in [6], 590 nM; with MV4-11 [7], 1850 nM. Moreover, in [1], the Papp B→A at 2 h turned out to be 0.94 ×10⁻⁶ cm/s. For the same compound, the Activity with MV4-11 [2] is listed as 5.13%; in the data set on MV4-11 [5], 4.27%; in the data set on MV4-11 [8], 1.69%; in the data set on MV4-11 [10], 11.15%. The remaining at 2 h in [3] was 97.1%. The efflux ratio at 2 h in [4] was determined as 0.71. In addition, the half-life in [9] was 50.9 min. The remaining at 1 h in data set [11] is 98%.
